Results taken from BindingDB's records for doi:10.1016/j.bmc.2014.09.055 (University of Arizona, 2014).

Molecular target: Melanocortin receptor 4 (Homo sapiens, UniProt P32245)
Test: Displacement of Eu-DTPA-NDP-a-MSH chelate from human melanocortin-4 receptor expressed in HEK293 cells after 1 hr by competitive DELFIA assay
Procedure, shortened: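 HEK293 cells stably carrying hMC4R (pcDNA3.1) were grown in DMEM plus 10% FBS, seeded at 12,000 cells/well and cultured 3 days. Whole cells were competed with unlabeled ligand against 10 nM (final) Eu-DTPA-NDP-α-MSH in binding medium (DMEM, 1 mM 1,10-phenanthroline, bacitracin, leupeptin, 0.3% BSA) for 1 h at 37 °C, in quadruplicate. EC50 and Hill slope came from variable-slope sigmoidal fits.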

Chain of Melanocortin receptor 4 (P32245 whole entry): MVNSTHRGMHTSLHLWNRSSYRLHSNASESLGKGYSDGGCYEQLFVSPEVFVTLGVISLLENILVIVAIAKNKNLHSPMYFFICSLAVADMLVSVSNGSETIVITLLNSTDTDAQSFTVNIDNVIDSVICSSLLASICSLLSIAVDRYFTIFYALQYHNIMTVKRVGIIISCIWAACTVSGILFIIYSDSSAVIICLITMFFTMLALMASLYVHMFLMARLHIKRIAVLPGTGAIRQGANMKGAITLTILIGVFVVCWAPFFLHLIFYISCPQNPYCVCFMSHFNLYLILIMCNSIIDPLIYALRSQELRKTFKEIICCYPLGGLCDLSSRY

| SMILES | EC50 [nM] |
| --- | --- |
| CCCC[C@H](NC(=O)COCC(=O)NCCCOCCOCCOCCCNC(=O)COCC(=O)NCCCOCCOCCOCCCNC(=O)[C@H](Cc1c[nH]c2ccccc12)NC(=O)[C@H](CCCNC(=N)N)NC(=O)[C@@H](Cc1ccccc1)NC(=O)[C@H](Cc1cnc[nH]1)NC(=O)[C@H](CCC(=O)O)NC(=O)[C@H](CC(C)C)NC(=O)[C@H](CO)NC(C)=O)C(=O)N[C@H]1CC(=O)NCCCC[C@@H](C(N)=O)NC(=O)[C@H](Cc2c[nH]c3ccccc23)NC(=O)[C@H](CCCNC(=N)N)NC(=O)[C@@H](Cc2ccc3ccccc3c2)NC(=O)[C@H](Cc2cnc[nH]2)NC1=O | 1.7 |
| CCCC[C@H](NC(=O)CNC(=O)[C@@H]1CCCN1C(=O)CNC(=O)[C@@H]1CCCN1C(=O)CNC(=O)[C@@H]1CCCN1C(=O)CNC(=O)[C@@H]1CCCN1C(=O)CNC(=O)[C@@H]1CCCN1C(=O)CNC(=O)[C@@H]1CCCN1C(=O)CNC(=O)[C@@H]1CCCN1C(=O)CNC(=O)[C@@H]1CCCN1C(=O)CNC(=O)[C@@H]1CCCN1C(=O)CNC(=O)[C@@H]1CCCN1C(=O)CNC(=O)[C@@H]1CCCN1C(=O)CNC(=O)[C@@H]1CCCN1C(=O)[C@H](Cc1c[nH]c2ccccc12)NC(=O)[C@H](CCCNC(=N)N)NC(=O)[C@@H](Cc1ccccc1)NC(=O)[C@H](Cc1cnc[nH]1)NC(=O)[C@H](CCC(=O)O)NC(=O)[C@H](CC(C)C)NC(=O)[C@H](CO)NC(C)=O)C(=O)N[C@H]1CC(=O)NCCCC[C@@H](C(N)=O)NC(=O)[C@H](Cc2c[nH]c3ccccc23)NC(=O)[C@H](CCCNC(=N)N)NC(=O)[C@@H](Cc2ccc3ccccc3c2)NC(=O)[C@H](Cc2cnc[nH]2)NC1=O | 1.6 |
